# Tested on: Aspergillus nidulans
# Assay: Antifungal activity against Aspergillus nidulans ATCC 38163 after 48 hrs by CLSI M38-A2 method
# Format: functional
# Conditions: ATCC 38163, 48 h
row,SMILES,MIC
1,C#CCOc1ccc(-c2nc3ccc(-c4nc5ccc(-c6nc7ccc(N8CCN(C)CC8)cc7[nH]6)cc5[nH]4)cc3[nH]2)cc1,31.2 µg/mL
2,CN1CCN(c2ccc3nc(-c4ccc5nc(-c6ccc(OCCOCCO)cc6)[nH]c5c4)[nH]c3c2)CC1,> 31.2 µg/mL
3,C#CCOc1ccc(-c2nc3ccc(N4CCN(C)CC4)cc3[nH]2)cc1,> 31.2 µg/mL

# Tested on: Candida albicans
# Assay: Antifungal activity against Candida albicans ATCC MYA-90819 after 48 hrs by CLSI M27-A3 method
# Format: functional
# Conditions: ATCC MYA-90819, 48 h
row,SMILES,MIC
1,OC(Cn1cncn1)(Cn1cncn1)c1ccc(F)cc1F [FLUCONAZOLE],> 125 µg/mL
2,C#CCOc1ccc(-c2nc3ccc(-c4nc5ccc(-c6nc7ccc(N8CCN(C)CC8)cc7[nH]6)cc5[nH]4)cc3[nH]2)cc1,> 31.2 µg/mL
3,CN1CCN(c2ccc3nc(-c4ccc5nc(-c6ccc(OCCOCCO)cc6)[nH]c5c4)[nH]c3c2)CC1,> 31.2 µg/mL
4,C#CCOc1ccc(-c2nc3ccc(N4CCN(C)CC4)cc3[nH]2)cc1,> 31.2 µg/mL

# Tested on: not listed separately
# Assay: Cytotoxicity against human BEAS2B cells assessed as reduction in cell survival after 24 hrs by resazurin assay
# Format: cell-based
# Conditions: BEAS-2B
# Outline: (§1)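 Human A549 cells treated 24 h; BEAS 2B cells treated 6 h or 24 h. DMSO-treated cells served as negative control and Triton X-treated cells as positive control. Read-out was cell survival.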
row,SMILES,IC50
1,C#CCOc1ccc(-c2nc3ccc(-c4nc5ccc(N6CCN(C)CC6)cc5[nH]4)cc3[nH]2)cc1,0.98 µg/mL

# Tested on: Nakaseomyces glabratus
# Assay: Antifungal activity against Candida glabrata ATCC 2001 after 48 hrs by CLSI M27-A3 method
# Format: functional
# Conditions: CBS 138, 48 h
row,SMILES,MIC
1,C#CCOc1ccc(-c2nc3ccc(-c4nc5ccc(N6CCN(C)CC6)cc5[nH]4)cc3[nH]2)cc1,7.8 µg/mL
2,OC(Cn1cncn1)(Cn1cncn1)c1ccc(F)cc1F [FLUCONAZOLE],> 31.2 µg/mL
3,C#CCOc1ccc(-c2nc3ccc(-c4nc5ccc(-c6nc7ccc(N8CCN(C)CC8)cc7[nH]6)cc5[nH]4)cc3[nH]2)cc1,31.2 µg/mL
4,CN1CCN(c2ccc3nc(-c4ccc5nc(-c6ccc(OCCOCCO)cc6)[nH]c5c4)[nH]c3c2)CC1,> 31.2 µg/mL
5,C#CCOc1ccc(-c2nc3ccc(N4CCN(C)CC4)cc3[nH]2)cc1,> 31.2 µg/mL

# Tested on: Candida albicans
# Assay: Antifungal activity against Candida albicans ATCC MYA-1237 after 48 hrs by CLSI M27-A3 method
# Format: functional
# Conditions: ATCC MYA-1237, 48 h
row,SMILES,MIC
1,C#CCOc1ccc(-c2nc3ccc(-c4nc5ccc(N6CCN(C)CC6)cc5[nH]4)cc3[nH]2)cc1,> 31.2 µg/mL
2,C#CCOc1ccc(-c2nc3ccc(-c4nc5ccc(-c6nc7ccc(N8CCN(C)CC8)cc7[nH]6)cc5[nH]4)cc3[nH]2)cc1,> 31.2 µg/mL
3,CN1CCN(c2ccc3nc(-c4ccc5nc(-c6ccc(OCCOCCO)cc6)[nH]c5c4)[nH]c3c2)CC1,> 31.2 µg/mL
4,C#CCOc1ccc(-c2nc3ccc(N4CCN(C)CC4)cc3[nH]2)cc1,> 31.2 µg/mL

# Tested on: A549
# Assay: Cytotoxicity against human A549 cells assessed as reduction in cell survival after 24 hrs by resazurin assay
# Format: cell-based
# Conditions: A549, 24 h
# Outline: as §1
row,SMILES,IC50
1,C#CCOc1ccc(-c2nc3ccc(-c4nc5ccc(N6CCN(C)CC6)cc5[nH]4)cc3[nH]2)cc1,15.6 µg/mL

# Tested on: Pichia kudriavzevii
# Assay: Antifungal activity against Candida krusei ATCC 6258 after 48 hrs by CLSI M27-A3 method
# Format: functional
# Conditions: ATCC 6258, 48 h
row,SMILES,MIC
1,C#CCOc1ccc(-c2nc3ccc(-c4nc5ccc(N6CCN(C)CC6)cc5[nH]4)cc3[nH]2)cc1,7.8 µg/mL
2,C#CCOc1ccc(-c2nc3ccc(-c4nc5ccc(-c6nc7ccc(N8CCN(C)CC8)cc7[nH]6)cc5[nH]4)cc3[nH]2)cc1,> 31.2 µg/mL
3,CN1CCN(c2ccc3nc(-c4ccc5nc(-c6ccc(OCCOCCO)cc6)[nH]c5c4)[nH]c3c2)CC1,7.8 µg/mL
4,C#CCOc1ccc(-c2nc3ccc(N4CCN(C)CC4)cc3[nH]2)cc1,> 31.2 µg/mL

# Tested on: Candida albicans
# Assay: Antifungal activity against Candida albicans ATCC 10231 after 48 hrs by CLSI M27-A3 method
# Format: functional
# Conditions: ATCC 10231, 48 h
row,SMILES,MIC
1,C#CCOc1ccc(-c2nc3ccc(-c4nc5ccc(N6CCN(C)CC6)cc5[nH]4)cc3[nH]2)cc1,7.8 µg/mL
2,C#CCOc1ccc(-c2nc3ccc(-c4nc5ccc(-c6nc7ccc(N8CCN(C)CC8)cc7[nH]6)cc5[nH]4)cc3[nH]2)cc1,> 31.2 µg/mL
3,CN1CCN(c2ccc3nc(-c4ccc5nc(-c6ccc(OCCOCCO)cc6)[nH]c5c4)[nH]c3c2)CC1,> 31.2 µg/mL
4,C#CCOc1ccc(-c2nc3ccc(N4CCN(C)CC4)cc3[nH]2)cc1,> 31.2 µg/mL

# Tested on: Candida parapsilosis
# Assay: Antifungal activity against Candida parapsilosis ATCC 22019 after 48 hrs by CLSI M27-A3 method
# Format: functional
# Conditions: Lodderomyces parapsilosis, ATCC 22019, 48 h
row,SMILES,MIC
1,C#CCOc1ccc(-c2nc3ccc(-c4nc5ccc(N6CCN(C)CC6)cc5[nH]4)cc3[nH]2)cc1,1.95 µg/mL
2,OC(Cn1cncn1)(Cn1cncn1)c1ccc(F)cc1F [FLUCONAZOLE],1.95 µg/mL
3,C#CCOc1ccc(-c2nc3ccc(-c4nc5ccc(-c6nc7ccc(N8CCN(C)CC8)cc7[nH]6)cc5[nH]4)cc3[nH]2)cc1,> 31.2 µg/mL
4,CN1CCN(c2ccc3nc(-c4ccc5nc(-c6ccc(OCCOCCO)cc6)[nH]c5c4)[nH]c3c2)CC1,31.2 µg/mL
5,C#CCOc1ccc(-c2nc3ccc(N4CCN(C)CC4)cc3[nH]2)cc1,> 31.2 µg/mL

# Tested on: Candida albicans
# Assay: Antifungal activity against Candida albicans ATCC MYA-2876 after 48 hrs by CLSI M27-A3 method
# Format: functional
# Conditions: ATCC MYA-2876, 48 h
row,SMILES,MIC
1,C#CCOc1ccc(-c2nc3ccc(-c4nc5ccc(N6CCN(C)CC6)cc5[nH]4)cc3[nH]2)cc1,7.8 µg/mL
2,OC(Cn1cncn1)(Cn1cncn1)c1ccc(F)cc1F [FLUCONAZOLE],15.6 µg/mL
3,C#CCOc1ccc(-c2nc3ccc(-c4nc5ccc(-c6nc7ccc(N8CCN(C)CC8)cc7[nH]6)cc5[nH]4)cc3[nH]2)cc1,> 31.2 µg/mL
4,CN1CCN(c2ccc3nc(-c4ccc5nc(-c6ccc(OCCOCCO)cc6)[nH]c5c4)[nH]c3c2)CC1,> 31.2 µg/mL
5,C#CCOc1ccc(-c2nc3ccc(N4CCN(C)CC4)cc3[nH]2)cc1,> 31.2 µg/mL

# Tested on: not listed separately
# Assay: Cytotoxicity against human BEAS2B cells assessed as reduction in cell survival after 6 hrs by resazurin assay
# Format: cell-based
# Conditions: beas-2b
# Outline: as §1
row,SMILES,Activity
1,C#CCOc1ccc(-c2nc3ccc(-c4nc5ccc(N6CCN(C)CC6)cc5[nH]4)cc3[nH]2)cc1,Non-toxic

# Tested on: Aspergillus flavus
# Assay: Antifungal activity against Aspergillus flavus ATCC MYA-3631 after 48 hrs by CLSI M38-A2 method
# Format: functional
# Conditions: ATCC MYA-3631, 48 h
row,SMILES,MIC
1,C#CCOc1ccc(-c2nc3ccc(-c4nc5ccc(N6CCN(C)CC6)cc5[nH]4)cc3[nH]2)cc1,> 31.2 µg/mL
2,C#CCOc1ccc(-c2nc3ccc(-c4nc5ccc(-c6nc7ccc(N8CCN(C)CC8)cc7[nH]6)cc5[nH]4)cc3[nH]2)cc1,> 31.2 µg/mL
3,CN1CCN(c2ccc3nc(-c4ccc5nc(-c6ccc(OCCOCCO)cc6)[nH]c5c4)[nH]c3c2)CC1,> 31.2 µg/mL
4,C#CCOc1ccc(-c2nc3ccc(N4CCN(C)CC4)cc3[nH]2)cc1,> 31.2 µg/mL

# Tested on: Candida albicans
# Assay: Antifungal activity against Candida albicans ATCC MYA-2310 after 48 hrs by CLSI M27-A3 method
# Format: functional
# Conditions: ATCC MYA-2310, 48 h
row,SMILES,MIC
1,C#CCOc1ccc(-c2nc3ccc(-c4nc5ccc(N6CCN(C)CC6)cc5[nH]4)cc3[nH]2)cc1,7.8 µg/mL
2,OC(Cn1cncn1)(Cn1cncn1)c1ccc(F)cc1F [FLUCONAZOLE],> 125 µg/mL
3,C#CCOc1ccc(-c2nc3ccc(-c4nc5ccc(-c6nc7ccc(N8CCN(C)CC8)cc7[nH]6)cc5[nH]4)cc3[nH]2)cc1,> 31.2 µg/mL
4,CN1CCN(c2ccc3nc(-c4ccc5nc(-c6ccc(OCCOCCO)cc6)[nH]c5c4)[nH]c3c2)CC1,> 31.2 µg/mL
5,C#CCOc1ccc(-c2nc3ccc(N4CCN(C)CC4)cc3[nH]2)cc1,> 31.2 µg/mL

# Tested on: Candida albicans
# Assay: Antifungal activity against Candida albicans ATCC MYA-1003 after 48 hrs by CLSI M27-A3 method
# Format: functional
# Conditions: ATCC MYA-1003, 48 h
row,SMILES,MIC
1,C#CCOc1ccc(-c2nc3ccc(-c4nc5ccc(-c6nc7ccc(N8CCN(C)CC8)cc7[nH]6)cc5[nH]4)cc3[nH]2)cc1,> 31.2 µg/mL
2,CN1CCN(c2ccc3nc(-c4ccc5nc(-c6ccc(OCCOCCO)cc6)[nH]c5c4)[nH]c3c2)CC1,> 31.2 µg/mL
3,C#CCOc1ccc(-c2nc3ccc(N4CCN(C)CC4)cc3[nH]2)cc1,> 31.2 µg/mL

# Tested on: Candida albicans
# Assay: Antifungal activity against Candida albicans ATCC 64124 after 48 hrs by CLSI M27-A3 method
# Format: functional
# Conditions: ATCC 64124, 48 h
row,SMILES,MIC
1,C#CCOc1ccc(-c2nc3ccc(-c4nc5ccc(N6CCN(C)CC6)cc5[nH]4)cc3[nH]2)cc1,31.2 µg/mL
2,OC(Cn1cncn1)(Cn1cncn1)c1ccc(F)cc1F [FLUCONAZOLE],> 125 µg/mL
3,C#CCOc1ccc(-c2nc3ccc(-c4nc5ccc(-c6nc7ccc(N8CCN(C)CC8)cc7[nH]6)cc5[nH]4)cc3[nH]2)cc1,> 31.2 µg/mL
4,CN1CCN(c2ccc3nc(-c4ccc5nc(-c6ccc(OCCOCCO)cc6)[nH]c5c4)[nH]c3c2)CC1,> 31.2 µg/mL
5,C#CCOc1ccc(-c2nc3ccc(N4CCN(C)CC4)cc3[nH]2)cc1,> 31.2 µg/mL

# Tested on: Aspergillus terreus
# Assay: Antifungal activity against Aspergillus terreus ATCC MYA3633 after 48 hrs by CLSI M38-A2 method
# Format: functional
# Conditions: ATCC MYA3633, 48 h
row,SMILES,MIC
1,C#CCOc1ccc(-c2nc3ccc(-c4nc5ccc(-c6nc7ccc(N8CCN(C)CC8)cc7[nH]6)cc5[nH]4)cc3[nH]2)cc1,31.2 µg/mL
2,CN1CCN(c2ccc3nc(-c4ccc5nc(-c6ccc(OCCOCCO)cc6)[nH]c5c4)[nH]c3c2)CC1,> 31.2 µg/mL
3,C#CCOc1ccc(-c2nc3ccc(N4CCN(C)CC4)cc3[nH]2)cc1,> 31.2 µg/mL
